ChEMBL document CHEMBL1131088 (J Med Chem, 1998)

Legend:
Jurkat = assay: In vitro inhibitory activity against Jurkat cell proliferation; format: functional, cell-based; conditions: Homo sapiens
Outline: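 Human Jurkat T cells kept in FCS-supplemented RPMI; 5 × 10⁴ cells/well cultured 2 days in 200 μL RPMI with test compound. Proliferation read as [³H]thymidine incorporation at the end of culture.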

[1] = molecular target: Dihydroorotate dehydrogenase (quinone), mitochondrial (Homo sapiens, UniProt Q02127); assay: In vitro inhibitory activity against human dihydroorotate dehydrogenase (DHODH)
Mus musculus [2] = species on record: Mus musculus; assay: In vitro inhibitory activity against murine antibody response to T-cell independent B-cell antigen TNP-LPS (type I); format: functional
Outline: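 C57Bl/6 nu/nu and C57Bl/6 spleen cells, 2 × 10⁵/well in duplicate, IMDM-ATL + 10% FCS with serial drug dilutions and optimal TNP-LPS, 4 days at 37 °C. Pooled supernatants went to ELISA on BSA-DNP plates, developed with biotin anti-mouse IgM, streptavidin-alkaline phosphatase and pNPP, read at 405/490 nm. % inhibition was taken relative to unstimulated (low) and stimulated (high) controls.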

Mus musculus [3] = species on record: Mus musculus; assay: In vitro inhibitory activity against mouse mixed lymphocyte reaction (MLR); format: functional
Outline: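 Equal numbers of C57Bl/6 (H-2^b) and CBA/2 (H-2^k) spleen cells mixed; 4 × 10⁵ cells/well with serial dilutions (DMSO/water) in 200 μL complete RPMI, 4 days, 37 °C, 5% CO₂. Proliferation by [³H]thymidine incorporation.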

Chain of Dihydroorotate dehydrogenase (quinone), mitochondrial (Q02127 whole entry): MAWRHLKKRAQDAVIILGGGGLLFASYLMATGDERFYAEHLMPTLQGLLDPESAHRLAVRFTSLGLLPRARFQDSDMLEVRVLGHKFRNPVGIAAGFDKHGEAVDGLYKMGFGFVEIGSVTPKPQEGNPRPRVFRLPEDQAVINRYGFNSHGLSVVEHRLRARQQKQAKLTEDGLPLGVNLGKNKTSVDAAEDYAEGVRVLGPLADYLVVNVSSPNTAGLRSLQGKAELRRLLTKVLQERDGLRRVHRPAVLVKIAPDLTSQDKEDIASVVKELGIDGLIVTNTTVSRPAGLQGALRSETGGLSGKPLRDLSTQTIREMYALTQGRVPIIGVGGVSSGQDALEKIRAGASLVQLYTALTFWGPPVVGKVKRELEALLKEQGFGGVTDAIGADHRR

Structure (SMILES) | IC50 (Jurkat) [µM] | IC50 [1] [µM] | IC50 (Mus musculus [2]) [µM] | IC50 (Mus musculus [3]) [µM]
Cc1n[nH]c(Nc2ccccc2)c1C#N | > 50 | > 50 | > 50 | > 50
FC(F)(F)c1ccc(Nc2[nH]nc3c2CCCC3)cc1 | 31.2 | 6.2 | 13.8 | 3.4
Cc1cc(Nc2ccc(C(F)(F)F)cc2)[nH]n1 | > 50 | 16.5 | 26.5 | 16.5
CCNc1[nH]nc(Nc2ccc(C(F)(F)F)cc2)c1C#N | 38.7 | > 50 | 16.9 | 7.5
CC(C)c1n[nH]c(Nc2ccc(C(F)(F)F)cc2)c1C#N | > 50 | 4 | 4.7 | 3.1
Cc1n[nH]c(Nc2ccc(F)cc2)c1C#N | > 50 | 19.4 | 9.2 | 7.4
Cc1ccc(Nc2[nH]nc(C)c2C#N)cc1 | – | 12.1 | > 50 | –
Cc1n[nH]c(Nc2ccc(C(F)(F)F)cc2)c1-c1ccccc1 | – | > 50 | 29.4 | –
N#Cc1c(C2CCCC2)n[nH]c1Nc1ccc(C(F)(F)F)cc1 | 31.8 | > 50 | 22.4 | 2.9
Cc1n[nH]c(Nc2ccc(C(F)(F)F)c(Br)c2)c1C#N | – | > 50 | 20.9 | –
Cc1n[nH]c(Nc2cc(C(F)(F)F)cc(C(F)(F)F)c2)c1C#N | 16.2 | > 50 | 28 | 6.7
Cc1n[nH]c(Nc2ccc(C(F)(F)F)cc2)c1C | 43 | 22.5 | 14.6 | 18.7
N#Cc1c(Nc2ccc(C(F)(F)F)cc2)n[nH]c1O | – | > 50 | > 50 | –
C/C=C/C[C@@H](C)[C@@H](O)[C@H]1C(=O)N[C@@H](CC)C(=O)N(C)CC(=O)N(C)[C@@H](CC(C)C)C(=O)N[C@@H](C(C)C)C(=O)N(C)[C@@H](CC(C)C)C(=O)N[C@@H](C)C(=O)N[C@H](C)C(=O)N(C)[C@@H](CC(C)C)C(=O)N(C)[C@@H](CC(C)C)C(=O)N(C)[C@@H](C(C)C)C(=O)N1C [CYCLOSPORINE] | > 10 | – | – | –
Cc1n[nH]c(Nc2cccc(C(F)(F)F)c2)c1C#N | – | > 50 | > 50 | –
Cc1n[nH]c(N(C)c2ccc(C(F)(F)F)cc2)c1C#N | > 50 | > 50 | 19.1 | 23.6
Cc1nn(C)c(Nc2ccc(C(F)(F)F)cc2)c1C#N | 47.2 | > 50 | 23.1 | 16.1
Cc1n[nH]c(Nc2ccc(OC(F)(F)F)cc2)c1C#N | 16.1 | 0.5 | 20 | 0.45
Cc1n[nH]c(Nc2c(F)cc(F)cc2F)c1C#N | – | 22.4 | 35 | –

Structure (SMILES) | IC50 (Jurkat) [µM] | IC50 [1] [µM] | IC50 (Mus musculus [2]) [µM] | IC50 (Mus musculus [3]) [µM]
N#Cc1c(Nc2ccc(C(F)(F)F)cc2)n[nH]c1N | > 50 | > 50 | 14.7 | 3.7
CCOC(=O)c1c(C)n[nH]c1Nc1ccc(C(F)(F)F)cc1 | – | > 50 | 23.8 | –
N#Cc1c(-c2ccncc2)n[nH]c1Nc1ccc(C(F)(F)F)cc1 | 10.8 | > 50 | 13.6 | 3.6
Cc1n[nH]c(Nc2ccc(N)cc2)c1C#N | – | > 50 | > 50 | –
Cc1n[nH]c(Nc2ccccc2C(F)(F)F)c1C#N | – | > 50 | > 50 | –
Cc1n[nH]c(Nc2ccc(C(C)(C)C)cc2)c1C#N | 12.3 | 3.6 | 30.6 | 7.6
Cc1n[nH]c(Nc2ccc([N+](=O)[O-])cc2)c1C#N | > 50 | 9 | 6.5 | 4.3
N#Cc1c(-c2cccnc2)n[nH]c1Nc1ccc(C(F)(F)F)cc1 | – | > 50 | 27 | –
N#Cc1c(-c2ccccc2)n[nH]c1Nc1ccc(C(F)(F)F)cc1 | – | > 50 | 32 | –
Cc1n[nH]c(Nc2ccc(C#N)cc2)c1C#N | > 50 | 3.2 | 11.6 | 6
O=C1CCCc2n[nH]c(Nc3ccc(C(F)(F)F)cc3)c21 | 17.7 | 6.5 | 16.7 | 8.6
N#Cc1c(-c2ccco2)n[nH]c1Nc1ccc(C(F)(F)F)cc1 | – | > 50 | > 50 | –
Cc1n[nH]c(Nc2ccc(C(F)(F)F)cc2)c1CO | – | 2.7 | 21.3 | –
Cc1oncc1C(=O)Nc1ccc(C(F)(F)F)cc1 [LEFLUNOMIDE] | 41.4 | – | 5.1 | 7.4
C/C(=N\N)c1c(C)n[nH]c1Nc1ccc(C(F)(F)F)cc1 | 41 | > 50 | 17.4 | 20.3
N#Cc1c(-c2cccs2)n[nH]c1Nc1ccc(C(F)(F)F)cc1 | – | > 50 | > 50 | –
Cc1n[nH]c(NCc2ccc(C(F)(F)F)cc2)c1C#N | > 50 | > 50 | 17.1 | 40.5
CC(C)(C)c1[nH]nc(Nc2ccc(C(F)(F)F)cc2)c1C#N | > 50 | > 50 | 5.8 | 5.3
Cc1n[nH]c(Nc2ccc(C(F)(F)F)cc2)c1C#N | > 50 | 2.6 | 5.3 | 2.1
